Screening results from PubChem.
FN deposition inh – fibronectin deposition inhibition. AH1F fibroblasts, Alexa488-fibronectin deposition fluorescence, overnight. inhibition, % at 12.6 µM. hit rate 0.086% among 350,000;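 active means mean inhibition across replicates of 30% or more, regardless of how many single replicates reach that level; inconclusive means mean under 30% yet at least half of replicates reach 30%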;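 further: positive control wells lacked labelled fibronectin entirely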
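Material – AH1F fibroblast monolayer, labelled fibronectin deposition · Reagent – labelled fibronectin 24 nM · Timing – 1 h adhesion, overnight exposure · Measured by – fluorescence at 485 nm excitation, 525 nm emission · Read-out – inhibition of fibronectin deposition signal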
ERp5 block – ERp5 (human) disulfide isomerase inhibition; hit rate 0.05% among 350,000; AID 651711; ERp5 insulin aggregation, absorbance 650 nm, 90 min; inhibition, % at 9.99 µM; Q15084;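 active means mean replicate inhibition above about 25%, with every replicate also reaching it, limit read from the data, passing the limit was not always enough; inconclusive means only one of those two criteria met; inactive means neither criterion met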
PDI inh – PDI (human) enzyme inhibition | P07237 | PDI insulin aggregation turbidity, A650, 90 min | inhibition, % at 10 µM | hit rate 0.052% among 350,000 | AID 588391;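 active means mean inhibition across replicates of 30% or more, whatever share of single replicates reach that level; inconclusive means mean inhibition below 30% while every single replicate reaches 30%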
Target sequence (P07237 whole entry, looked up): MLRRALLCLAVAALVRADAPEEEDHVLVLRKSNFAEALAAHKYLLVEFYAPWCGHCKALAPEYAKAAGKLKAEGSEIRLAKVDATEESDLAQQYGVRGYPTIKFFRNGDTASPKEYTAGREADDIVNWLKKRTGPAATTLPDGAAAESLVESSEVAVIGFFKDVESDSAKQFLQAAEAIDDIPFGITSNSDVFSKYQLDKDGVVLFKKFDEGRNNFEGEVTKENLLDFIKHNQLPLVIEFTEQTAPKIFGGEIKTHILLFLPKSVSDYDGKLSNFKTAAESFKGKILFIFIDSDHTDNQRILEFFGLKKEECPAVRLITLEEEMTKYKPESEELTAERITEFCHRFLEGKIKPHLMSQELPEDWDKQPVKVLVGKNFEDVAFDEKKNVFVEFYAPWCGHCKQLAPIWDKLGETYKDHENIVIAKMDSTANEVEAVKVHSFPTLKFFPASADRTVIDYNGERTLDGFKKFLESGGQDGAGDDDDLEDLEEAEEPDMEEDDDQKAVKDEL
ARNT-TACC3 inh – ARNT/TACC3 interaction disruption. hit rate 0.66% among 390,000. inhibition, % at 9.99 µM. Q9Y6A5. AlphaScreen His-ARNT PAS-B/GST-TACC3 binding, luminescence; TACC3 fragment carries E629A point mutation;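 active means mean inhibition of replicates at least 50% and at least half of replicates each reaching 50%; inconclusive means half or more replicates reach 50% but mean below 50%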;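 further: 0% = complete ARNT plus TACC3 wells and 100% = ARNT alone without TACC3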
MLL AF4-AF9 inh – inhibitors of human MLL-AF4/AF9 interaction; P42568; AlphaScreen, biotin-AF4 peptide binding to FLAG-AF9; inhibition, % at 10 µM; hit rate 0.47% among 350,000; AID 651704;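 active means every replicate reaching a set inhibition limit, whatever the replicate mean, cut at about 25% in these data; inconclusive means mean inhibition reaches that limit but some replicates miss it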;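 further: 0% = plate neutral control median and 100% = total signal loss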
FGF22 binding – binders of recombinant human FGF22 by thermal shift | SYPRO orange fluorescence; percent of sucrose octasulfate shift, DMSO zero | activity (Tm shift, normalised), % at 9.99 µM | hit rate 1.5% among 340,000 | Q9HCT0;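 active means mean Tm shift, scaled 0 neutral to 100 positive control, at about 1.3% or above, every replicate too, limit read from the data; inconclusive means no clear call, values can overlap the other calls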
Target sequence (Q9HCT0 whole entry, looked up): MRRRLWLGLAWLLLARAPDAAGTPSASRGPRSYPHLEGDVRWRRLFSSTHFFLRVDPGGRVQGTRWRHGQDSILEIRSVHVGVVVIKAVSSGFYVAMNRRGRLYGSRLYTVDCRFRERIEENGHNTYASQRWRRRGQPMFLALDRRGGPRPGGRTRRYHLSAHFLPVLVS
ARNT Alpha ctr-1 – interferes with AlphaScreen signal, flagging false ARNT-TACC3 hits | AC50, µM (series often up to 68 µM), without a hit: at the top dose activity change, negative = signal decrease | His-ARNT PASB-GST AlphaScreen artifact counter-screen, luminescence | shares compounds with ARNT-TACC3 inh | hit rate 50% among 1,200;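 active means every separate test run was called active for a drop in luminescence, with AC50 within twice the top valid dose, actives reach about 71 µM in these data; inconclusive means the separate test runs disagree in their calls; inactive means all runs inactive, including signal change in the wrong direction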
ARNT Alpha ctr-2 – counter-screen for ARNT-TACC3 inhibitors: AlphaScreen artifacts; AC50, µM; shares compounds with ARNT-TACC3 inh; Dual-tagged His-ARNT PASB-GST AlphaScreen artifact counter-screen; hit rate 70% among 45; AID 720564;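 active means luminescence drop, with half-maximal potency fitted within twice the sample's top valid dose, cut at about 70 µM in these data; inactive means the rest, including signal moving the wrong way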
* marks the source's active call; other numbers are inactive results; ? = inconclusive; · = no result given; + = active, no number; [ ] = another dose, or the depositor's remark. A selection: hits, their analogues and other compounds. The true share with any hit is near 2.1%.

SMILES	FN deposition inh	ERp5 block	PDI inh	ARNT-TACC3 inh	MLL AF4-AF9 inh	FGF22 binding	ARNT Alpha ctr-1	others
COc1ccc(C(=O)Nc2nc3ccccc3[nH]2)cc1S(=O)(=O)N1CCOCC1	-0.9	-11.6	-0.1	50.8*	4.4	0.2	-29.1%
C/C(=N\NC(=O)c1ccc(Cl)c(Cl)c1)c1ccccn1	3.8	1.9	-4.2	·	3.7	-0.3	·
Cc1c(NC(=O)c2ccc(C(=O)Nc3c(C)n(C)n(-c4ccccc4)c3=O)cc2)c(=O)n(-c2ccccc2)n1C	2.6	3.5	2.7	21.1	1.5	0.0	·
O=C(c1ccncc1)N1C[C@H]2[C@@H](c3ccccc31)[C@@H](CO)N2C(=O)Nc1ccc(F)cc1	·	-3.7	·	0.1	-1.7	-1.2	·
Cc1ccc(NC(=O)CN(C)C(=O)COc2cccc3cccnc23)cc1	6.3	·	3.4	58.3*	·	·	-17.1%
Cc1noc(C)c1NC(=O)N(C)C[C@H]1OCCCC[C@@H](C)Oc2ccc(NS(=O)(=O)c3cn(C)cn3)cc2C(=O)N([C@H](C)CO)C[C@H]1C	·	·	·	-1.2	·	-0.1	·
COc1ccc(-c2cnc3c(c2)C(=O)N([C@H](C)CO)C[C@@H](C)[C@H](CN(C)Cc2cccnc2)O3)cc1	-2.6	0.0	·	108.4*	-6.1	-0.3	-2.6%[38 µM]
N#Cc1cc2ccc(N3CCOCC3)cc2cc1C#N	·	-1.9	-8.3	28.8*	3.7	-0.4	-15.6%
O=C(C[C@@H]1CC[C@H](NC(=O)Nc2cc(F)ccc2F)[C@@H](CO)O1)Nc1ccc(-c2ccccc2)cc1	-2.7	5.2	·	53.8*	-12.7	1.1	0.7%[38 µM]
CC(C)C1Cc2c(sc3ncnc(NN)c23)CO1 (stereo not given)	-0.5	-0.1	0.7	61.0*	-3.2	-0.4	16.5µM*
O=C(c1ccccn1)N1CC[C@@H]2[C@H](CO)Nc3ccc(Br)cc3[C@@H]21	-8.0	6.3	·	77.2*	-0.1	-0.1	44.9µM*
O=C(N/N=C/c1c(O)ccc2ccccc12)c1ccc(CO)nc1	14.5	0.4	2.6	58.7*	2.4	0.2	67.3µM*
C[C@H](CO)N1C[C@H](C)[C@@H](CN(C)C(=O)Nc2ccc(C(F)(F)F)cc2)Oc2ncc(C3=CCCC3)cc2C1=O	7.9	2.2	·	80.5*	-1.2	0.0	-25.9%[38 µM]
c1ccc(-c2nnc(-c3ccccn3)nc2N2CCC(c3ccccc3)C2)cc1 (stereo not given)	·	·	·	·	·	·	4.76µM*
O=C(CSc1ncnc2sccc12)Nc1ccccc1F	·	-5.3	-2.6	-3.4	2.2	0.0	·
O=C(Nc1nc(-c2ccccn2)cs1)c1ccc(S(=O)(=O)N2CCOCC2)cc1	·	·	·	·	·	·	·	ARNT Alpha ctr-2=6.52*
Oc1c(Br)cccc1/C=N/c1ncn[nH]1	-4.1	0.3	3.2	51.3*	-2.3	0.1	-0.8%
COc1ccccc1-c1ccc([C@@H]2[C@@H](CO)N3CCCCN(C(=O)CN4CCOCC4)C[C@@H]23)cc1	·	6.2	·	0.2	-0.8	-0.4	·
CCCN(C(=O)Cc1nc(N)n[nH]1)C1(C(=O)Nc2ccccc2C)CCCCC1	·	·	-9.8	50.3*	·	·	-13.2%
O=C(CNCc1ccccn1)N1CCc2ccccc2C1	-5.1	5.6	2.4	76.6*	-4.9	-0.1	17.1µM*
CN(C)C(=O)C[C@H]1CC[C@H]2[C@H](COc3ccc(NC(=O)NCc4ccccc4)cc3C(=O)N2C)O1	-10.9	-4.8	·	-6.0	·	0.0	·
COCc1nnc(NC(=O)c2ccc(S(=O)(=O)N3CCCc4ccccc43)cc2)o1	9.3	5.6	-0.7	·	1.0	-0.2	·
c1ccc(CSCc2ccccc2)cc1	·	1.4	·	-4.6	-1.1	0.0	·
COc1cccc(/C=N/NC(=O)C(=O)N2CCCCCC2)c1O	-3.1	13.0	7.2	60.0*	-1.4	-0.6	-18.6%
O=C(Nc1ccccc1F)N[C@@H]1CC[C@@H](CCNS(=O)(=O)c2ccc(Cl)cc2)O[C@H]1CO	·	6.1	·	-2.3	2.3	0.3	·
SMILES	FN deposition inh	ERp5 block	PDI inh	ARNT-TACC3 inh	MLL AF4-AF9 inh	FGF22 binding	ARNT Alpha ctr-1	others
O=C(COC(=O)CNC(=O)C1CCCCC1)Nc1cc(C(F)(F)F)ccc1Cl	3.2	-1.9	0.5	0.5	2.7	0.0	·
COCC#Cc1cnc2c(c1)C(=O)N([C@H](C)CO)C[C@H](C)[C@H](CN(C)C(=O)c1cccc(F)c1)O2	-2.6	-5.5	·	-4.6	-6.8	-0.1	·
CC(C)NC(=O)N[C@@H]1C=C[C@@H](CC(=O)NCc2ccc(Oc3ccccc3)cc2)O[C@@H]1CO	-2.8	3.5	·	-10.3	-2.6	0.0	·
O=C(NN=C1CCCC1)c1ccc(O)cc1O	-5.2	0.4	-7.2	48.5*	-2.6	-0.2	-5.7%
CCCN1C[C@@H](C)[C@H](OC)CN(C)C(=O)c2ccc(NC(=O)c3cnccn3)cc2OC[C@@H]1C	10.3	14.7	·	-9.8	-2.3	-0.1	·
c1ccc(C2=Nn3c(nnc3-c3ccccn3)SC2)cc1	5.5	·	-3.5	60.9*	·	·	-9.0%
COc1cccc(NC(=O)N[C@@H]2CC[C@@H](CC(=O)Nc3ccccc3)O[C@@H]2CO)c1	1.2	-0.3	·	-3.1	0.5	-0.1	·
CO[C@@H]1CN(C)C(=O)c2ccc(NC(C)=O)cc2OC[C@@H](C)N(C(=O)C2CCCCC2)C[C@H]1C	-5.9	5.4	·	-2.1	0.0	0.2	·
CCCN(C)C[C@@H]1OCCCC[C@H](C)Oc2ccc(NC(=O)Nc3cccc4ccccc34)cc2C(=O)N([C@H](C)CO)C[C@@H]1C	·	-8.3	·	·	0.9	-0.2	·
CNC[C@H]1Oc2cc(C#Cc3ccc(OC)cc3)ccc2S(=O)(=O)N([C@H](C)CO)C[C@@H]1C	4.9	-2.4	·	5.7	9.4	0.0	·
C[C@@H]1CN([C@@H](C)CO)C(=O)c2cc(NC(=O)C3CC3)ccc2O[C@H]1CN(C)C(=O)Nc1ccc(F)cc1	·	-4.7	·	55.1*	-0.5	0.0	-4.5%[42 µM]
O=C1C2CCCCN2C(=O)N1CCCCN1CCN(c2cccc(Br)c2)CC1 (stereo not given)	8.9	2.8	-1.7	+	4.0	0.0	-13.1%
COc1ccc(NC(=O)Nc2ccc3c(c2)C(=O)N([C@H](C)CO)C[C@@H](C)[C@@H](CN(C)S(=O)(=O)c2ccc(Cl)cc2)OCCCC[C@H](C)O3)cc1	10.0	0.9	·	-4.4	-1.6	-0.4	·
CCN1[C@H](C(=O)NC2CCC2)[C@@H](CO)[C@@H]2Cn3c(ccc(-c4ccc(OC)cc4)c3=O)[C@@H]21	·	?	·	15.7	1.7	0.1	·
